# Reference: ChEMBL document CHEMBL1141184, “Synthesis and biological study of a new series of 4'-demethylepipodophyllotoxin derivatives” (J Med Chem, 2005)
# Tests used:
# L1210 [1] = test: Inhibition of L1210 cell proliferation in cytotoxic assay; type: functional, cell-based; conditions: Mus musculus
# Summary of the method: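 Murine L1210 leukaemia cells (nonadherent, exponential growth) in RPMI 1640 with 10% FCS, 2 mM glutamine, 10 mM HEPES pH 7.4; 48 h exposure to serial dilutions (compounds from 5 mM DMSO stock diluted in water). MTT added for 4 h at 37 °C, formazan dissolved in DMSO, OD 540 nm; IC50 by linear regression on linear part of dose–response; triplicate.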
# [2] = biological target: DNA topoisomerase 2-alpha (Homo sapiens) (UniProt P11388); test: Inhibition of human DNA topoisomerase II alpha as percent linear DNA after treatment with 20 uM
# L1210 [3] = test: Percentage of L1210 cells in the G2M phase after treatment with compound at 1 uM concentration expressed as cell cycle effect; type: functional, Mus musculus
# Summary of the method: (§1)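 L1210 cells at 2.5×10^5 cells/mL exposed 21 h to the compound; fixed in 70% ethanol, stained 30 min at 20 °C in D-PBS with 100 µg/mL RNase A and 25 µg/mL propidium iodide; 10^4 cells per sample by flow cytometry; value is % of cells in G2M.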
# L1210 [4] = test: Percentage of L1210 cells in the G2M phase after treatment with compound at 2.5 uM concentration expressed as cell cycle effect; type: functional, Mus musculus; summary of the method: as §1
# P388 = test: Maximum tolerated dose value on day 1 against mouse P388 leukemia cells; type: functional
# Summary of the method: (§2)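 B6D2F1 mice inoculated ip with 10^6 P388 cells (day 0), single iv dose on day 1. MTD = highest dose without toxic death and/or >20% weight loss. T/C (%) = median survival time treated/control ×100.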
# Mus musculus [5] = species: Mus musculus; test: Percent median survival time to that of control in mice on day 1; type: functional; summary of the method: as §2
# Mus musculus [6] = species: Mus musculus; test: Percent median survival time to that of control in mice on days 14,21 and 28; type: functional
# Summary of the method: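 BALB/c nude mice given 10^6 A549 cells orthotopically into left pleural space under anaesthesia; iv treatment on days 14, 21 and 28 after implantation. MTD = dose without toxic death and/or >20% weight loss; T/C (%) = median survival time treated/control ×100.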
# A549 = test: Maximum tolerated dose after treatment on days 14, 21, and 28 against human A549 non-small-cell lung carcinoma
# L1210 [7] = test: Percentage of L1210 cells in the G2M phase after treatment with compound at 25 uM concentration expressed as cell cycle effect; type: functional, Mus musculus; summary of the method: as §1
# L1210 [8] = test: Percentage of L1210 cells in the G2M phase after treatment with compound at 10 uM concentration expressed as cell cycle effect; type: functional, Mus musculus; summary of the method: as §1
# L1210 [9] = test: Percentage of L1210 cells in the G2M phase after treatment with compound at 0.1 uM concentration expressed as cell cycle effect; type: functional, Mus musculus; summary of the method: as §1
# Chain of DNA topoisomerase 2-alpha (Homo sapiens) (P11388 whole entry): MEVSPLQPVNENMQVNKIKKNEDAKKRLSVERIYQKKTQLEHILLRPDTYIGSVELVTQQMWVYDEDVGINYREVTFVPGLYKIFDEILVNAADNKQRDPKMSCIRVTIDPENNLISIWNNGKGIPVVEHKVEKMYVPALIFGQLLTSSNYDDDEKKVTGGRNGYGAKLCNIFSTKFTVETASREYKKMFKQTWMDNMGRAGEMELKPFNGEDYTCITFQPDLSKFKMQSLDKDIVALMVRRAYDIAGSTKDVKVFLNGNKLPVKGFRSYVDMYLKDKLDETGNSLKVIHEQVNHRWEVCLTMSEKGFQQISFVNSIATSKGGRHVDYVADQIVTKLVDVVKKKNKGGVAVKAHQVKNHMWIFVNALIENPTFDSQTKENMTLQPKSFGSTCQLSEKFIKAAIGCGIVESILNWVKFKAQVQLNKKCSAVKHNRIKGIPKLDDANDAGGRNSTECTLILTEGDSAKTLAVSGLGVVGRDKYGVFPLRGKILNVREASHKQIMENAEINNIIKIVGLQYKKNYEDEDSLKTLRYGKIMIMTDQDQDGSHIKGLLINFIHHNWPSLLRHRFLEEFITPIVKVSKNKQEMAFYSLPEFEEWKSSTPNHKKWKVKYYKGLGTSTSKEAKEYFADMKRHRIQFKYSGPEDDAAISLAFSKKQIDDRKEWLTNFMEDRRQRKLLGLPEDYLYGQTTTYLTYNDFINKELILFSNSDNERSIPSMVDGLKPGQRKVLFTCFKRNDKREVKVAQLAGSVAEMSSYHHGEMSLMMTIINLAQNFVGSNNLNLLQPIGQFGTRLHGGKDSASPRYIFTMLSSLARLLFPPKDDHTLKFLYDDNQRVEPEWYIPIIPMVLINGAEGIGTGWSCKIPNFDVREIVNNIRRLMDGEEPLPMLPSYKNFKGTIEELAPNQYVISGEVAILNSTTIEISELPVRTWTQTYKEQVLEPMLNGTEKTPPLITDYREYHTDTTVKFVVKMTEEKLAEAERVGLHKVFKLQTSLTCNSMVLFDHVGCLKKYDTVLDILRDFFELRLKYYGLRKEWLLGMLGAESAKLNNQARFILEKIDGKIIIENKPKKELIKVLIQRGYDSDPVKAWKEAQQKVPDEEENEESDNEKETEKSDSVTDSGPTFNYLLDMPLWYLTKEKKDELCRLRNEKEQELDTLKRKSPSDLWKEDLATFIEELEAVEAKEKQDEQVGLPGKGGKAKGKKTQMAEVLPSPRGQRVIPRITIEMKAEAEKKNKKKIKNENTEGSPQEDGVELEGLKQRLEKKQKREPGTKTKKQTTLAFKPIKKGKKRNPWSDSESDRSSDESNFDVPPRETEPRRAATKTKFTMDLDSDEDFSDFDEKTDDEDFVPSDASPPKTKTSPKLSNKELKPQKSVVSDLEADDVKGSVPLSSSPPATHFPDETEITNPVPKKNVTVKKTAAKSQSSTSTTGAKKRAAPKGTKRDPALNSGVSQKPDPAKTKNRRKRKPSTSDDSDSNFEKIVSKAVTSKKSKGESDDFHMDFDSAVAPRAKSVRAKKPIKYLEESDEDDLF
SMILES,IC50 (L1210 [1]),percent linear DNA [2],also measured
COc1cc([C@@H]2c3cc4c(cc3[C@@H](OC(=O)NCCCN)[C@H]3C(=O)OC[C@H]23)OCO4)cc(OC)c1O,4300 nM,0%,–
COc1cc([C@@H]2c3cc4c(cc3[C@@H](OC(=O)NCCCN(C)C)C3COC(=O)[C@@H]32)OCO4)cc(OC)c1O (stereo not given in full),340 nM,58%,Activity (L1210 [3]): 72%
COc1cc([C@@H]2c3cc4c(cc3[C@@H](CCN(C)CCN(C)C)C3COC(=O)[C@@H]32)OCO4)cc(OC)c1O (stereo not given in full),600 nM,57%,Activity (L1210 [4]): 75%
COc1cc([C@@H]2c3cc4c(cc3[C@@H](OC(=O)NCCCN)C3COC(=O)[C@@H]32)OCO4)cc(OC)c1O (stereo not given in full),1300 nM,38%,–
COc1cc([C@@H]2c3cc4c(cc3[C@@H](O[C@@H]3O[C@@H]5CO[C@@H](C)O[C@H]5[C@H](O)[C@H]3O)[C@H]3COC(=O)[C@H]23)OCO4)cc(OC)c1O [ETOPOSIDE],–,50%,Activity (L1210 [4]): 76%; MTD (P388): 100 mg/kg; T/C (Mus musculus [5]): 233%; T/C (Mus musculus [6]): 131%; MTD (A549): 70 mg/kg
COc1cc([C@@H]2c3cc4c(cc3[C@@H](OC(=O)N(C)CCCN)C3COC(=O)[C@@H]32)OCO4)cc(OC)c1O (stereo not given in full),240 nM,8%,–
COc1cc([C@@H]2c3cc4c(cc3[C@@H](OCNCCN(C)C)C3COC(=O)[C@@H]32)OCO4)cc(OC)c1O (stereo not given in full),27900 nM,–,–
COc1cc([C@@H]2c3cc4c(cc3[C@@H](OC(=O)N(C)CCN(C)C)C3COC(=O)[C@@H]32)OCO4)cc(OC)c1O (stereo not given in full),1700 nM,27%,Activity (L1210 [4]): 77%; MTD (P388): 50 mg/kg; T/C (Mus musculus [5]): 182%; T/C (Mus musculus [6]): 102%; MTD (A549): 25 mg/kg
COc1cc([C@@H]2c3cc4c(cc3[C@@H](OC(=O)N(C)CCN(C)C)[C@H]3C(=O)OC[C@H]23)OCO4)cc(OC)c1O,5200 nM,0%,Activity (L1210 [7]): 77%
COc1cc([C@@H]2c3cc4c(cc3[C@@H](OC(=O)NCCCN(C)C)[C@H]3C(=O)OC[C@H]23)OCO4)cc(OC)c1O,1400 nM,0%,Activity (L1210 [8]): 65%
COc1cc([C@@H]2c3cc4c(cc3[C@@H](OC(=O)N(C)CCCN(C)C)C3COC(=O)[C@@H]32)OCO4)cc(OC)c1O (stereo not given in full),960 nM,17%,–
COc1cc([C@@H]2c3cc4c(cc3[C@@H](OC(=O)NCCN(C)C)C3COC(=O)[C@@H]32)OCO4)cc(OC)c1O (stereo not given in full),38 nM,56%,Activity (L1210 [9]): 67%; MTD (P388): 6.25 mg/kg; T/C (Mus musculus [5]): 192%; T/C (Mus musculus [6]): 151%; MTD (A549): 6.25 mg/kg
COc1cc([C@@H]2c3cc4c(cc3[C@@H](OC(=O)N(C)CCCN(C)C)[C@H]3C(=O)OC[C@H]23)OCO4)cc(OC)c1O,21000 nM,0%,–
COc1cc([C@@H]2c3cc4c(cc3[C@@H](OC(=O)NCCN(C)C)[C@H]3C(=O)OC[C@H]23)OCO4)cc(OC)c1O,88 nM,64%,MTD (P388): 12.5 mg/kg; T/C (Mus musculus [5]): 214%; T/C (Mus musculus [6]): 152%; Activity (L1210 [3]): 83%; MTD (A549): 6.25 mg/kg
